According to ChEMBL document CHEMBL2086296, “Synthesis of novel quinoline-2-one based chalcones of potential anti-tumor activity” (Eur J Med Chem, 2012):

Tests used:
PC-3 [1] = assay: (§1) Cytotoxicity against human PC3 cells after 24 hrs by SRB assay; type: functional; details: PC-3, 24 h
Summary of the method: (§2)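 NCI 60-line screen. Cells in RPMI 1640 with 5% FBS and 2 mM L-glutamine, seeded at 5,000–40,000 cells/well by doubling time, then incubated 24 h at 37 °C, 5% CO2 before dosing. Time-zero plates fixed with TCA at drug addition. DMSO stocks diluted in medium with gentamicin to five concentrations, […]. Protein read by SRB staining. GI50, TGI and LC50 derived relative to control and time-zero.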

K562 [2] = assay: (§3) Cytotoxicity against human K562 cells after 24 hrs by SRB assay; type: cell-based; details: k562, 24 h
Summary of the method: (§4)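 NCI 60-cell screen. Cells grown in RPMI 1640 with 5% FBS and 2 mM L-glutamine, seeded at 5,000–40,000 cells/well, preincubated 24 h at 37 °C in 5% CO2. Drug stock in DMSO, diluted in medium with gentamicin; five final concentrations, 100, 10, 1.0, 0.1 and […]. Time-zero plates were TCA-fixed. Protein read by SRB staining; GI50, TGI and LC50 taken relative to time-zero.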

PC-3 [3] = assay: as §1; type: cell-based; details: pc-3, 24 h; summary of the method: as §4
A498 [4] = assay: (§5) Cytotoxicity against human A498 cells after 24 hrs by SRB assay; type: functional; details: A498, 24 h; summary of the method: as §2
K562 [5] = assay: as §3; type: functional; details: K562, 24 h; summary of the method: as §2
A498 [6] = assay: as §5; type: cell-based; details: a498, 24 h; summary of the method: as §4
Mus musculus [7] = assay: Acute toxicity in athymic nude mouse assessed as weight loss up to 400 mg/kg, ip after 2 weeks; type: organism-based; parameters: dose 400 mg/kg, route intraperitoneal; details: in vivo, 336 h
Summary of the method: (§6)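 Single ip injection in athymic nude mice, one mouse per dose at 400, 200 and 100 mg/kg, dosed at 0.1 mL/10 g body weight, with feed and water ad libitum. Animals observed for 2 weeks and sacrificed on >20% body weight loss or other signs of significant toxicity. If all three were sacrificed, 50, 25 and 12.5 mg/kg were tested next.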

Mus musculus [8] = assay: Acute toxicity in athymic nude mouse assessed as mortality up to 400 mg/kg, ip after 2 weeks; type: organism-based; parameters: dose 400 mg/kg, route intraperitoneal; details: in vivo, 336 h; summary of the method: as §6

Structure (SMILES)	GI50 (PC-3 [1]) [µM]	TGI (PC-3 [1]) [µM]	LC50 (K562 [2]) [µM]	LC50 (PC-3 [3]) [µM]	GI50 (A498 [4]) [µM]	TGI (A498 [4]) [µM]	GI50 (K562 [5]) [µM]	TGI (K562 [5]) [µM]	LC50 (A498 [6]) [µM]	Activity (Mus musculus [7])	Activity (Mus musculus [8])
O=C(/C=C/c1cc2ccccc2[nH]c1=O)c1ccc(O)cc1	5.39	55.3	> 100	> 100	8.44	21.3	3.89	> 100	47.8	–	–
O=C(/C=C/c1cc2ccccc2[nH]c1=O)/C=C/c1cc2ccccc2[nH]c1=O	–	–	–	–	–	–	–	–	–	Non-toxic	Non-toxic
